This is an account of results in ChEMBL document CHEMBL4261508, “Pyrazolo[3,4-d]pyrimidines as sigma-1 receptor ligands for the treatment of pain. Part 2: Introduction of cyclic substituents in position 4” (Medchemcomm, 2017).

One data set has as its target CYP2D6 (Homo sapiens, UniProt P10635). The data set can be described thus: Inhibition of recombinant human CYP2D6 at 1 uM relative to control. The class given is ADME.
Data set [1] deals with Mus musculus. The data set can be described thus: Analgesic activity in formalin-induced nociception CD-1 mouse model assessed as reduction in time spent in licking or biting formalin injected hind paw at 80 mg/kg, po pretreated for 30 mins followed by formalin stimulation measured up to 5 mins. The class given is functional, organism-based.
Data set [2] has as its system HepG2. The data set can be described thus: Cytotoxicity against human HepG2 cells up to 100 uM by neutral red uptake assay. The class given is cell-based. In short, it runs like this: (§1)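 HepG2 cells exposed to compound up to 100 μM. Cytotoxicity read by MTT and by Neutral Red uptake.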
For data set [3], the system named is Mus musculus. The data set can be described thus: Antinociceptive activity in capsaicin-induced nociception pain CD-1 mouse model assessed as increase in paw withdrawal latency at 80 mg/kg, po pretreated for 30 mins followed by capsaicin challenge measured after 15 mins by von frey filament assay relative to control. The class given is functional. In short, it runs like this:
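Capsaicin test in mice, drug given orally at 80 mg/kg. Mechanical hypersensitivity was read as paw withdrawal latency to upward pressure by von Frey filament. Result is % reduction in drug-treated vs vehicle animals.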

A further data set deals with CYP2C9 (Homo sapiens, UniProt P11712). The data set can be described thus: Inhibition of recombinant human CYP2C9 at 1 uM relative to control. The class given is ADME.
Chain of CYP2C9 (P11712 whole entry): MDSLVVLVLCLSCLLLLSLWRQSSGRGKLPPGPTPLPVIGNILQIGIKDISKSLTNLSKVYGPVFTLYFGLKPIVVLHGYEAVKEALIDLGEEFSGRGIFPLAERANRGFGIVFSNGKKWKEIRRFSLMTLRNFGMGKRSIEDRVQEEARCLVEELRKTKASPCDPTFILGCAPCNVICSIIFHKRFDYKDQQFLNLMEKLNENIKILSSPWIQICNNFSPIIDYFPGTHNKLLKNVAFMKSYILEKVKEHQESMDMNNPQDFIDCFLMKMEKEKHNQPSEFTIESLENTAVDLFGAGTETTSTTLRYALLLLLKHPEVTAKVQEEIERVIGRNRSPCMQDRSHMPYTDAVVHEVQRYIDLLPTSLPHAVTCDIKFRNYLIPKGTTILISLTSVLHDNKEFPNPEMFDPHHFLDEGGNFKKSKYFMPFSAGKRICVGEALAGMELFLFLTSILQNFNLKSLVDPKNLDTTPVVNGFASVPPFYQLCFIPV
In data set [4] the test system is Mus musculus. The data set can be described thus: Analgesic activity in formalin-induced nociception CD-1 mouse model assessed as reduction in time spent in licking or biting formalin injected hind paw at 40 mg/kg, ip pretreated for 30 mins followed by formalin stimulation measured up to 5 mins. The class given is functional, organism-based.
In the next data set the target is T1, CYP1A2 (Homo sapiens, UniProt P05177).
T1 sequence (P05177 whole entry): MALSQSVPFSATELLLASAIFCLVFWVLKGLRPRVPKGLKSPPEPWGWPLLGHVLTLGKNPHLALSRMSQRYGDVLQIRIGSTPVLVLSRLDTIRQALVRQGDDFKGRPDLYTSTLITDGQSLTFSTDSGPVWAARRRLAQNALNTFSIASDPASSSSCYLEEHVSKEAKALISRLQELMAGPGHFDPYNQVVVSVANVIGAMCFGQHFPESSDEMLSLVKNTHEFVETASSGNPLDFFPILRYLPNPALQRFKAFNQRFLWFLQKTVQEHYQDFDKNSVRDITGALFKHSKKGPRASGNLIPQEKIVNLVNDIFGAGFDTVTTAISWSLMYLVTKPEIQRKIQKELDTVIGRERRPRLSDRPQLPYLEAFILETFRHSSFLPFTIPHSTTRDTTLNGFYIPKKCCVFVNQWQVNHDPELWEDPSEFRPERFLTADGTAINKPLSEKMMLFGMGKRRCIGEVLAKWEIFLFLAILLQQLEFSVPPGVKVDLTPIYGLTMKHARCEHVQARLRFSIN
The data set can be described thus: Inhibition of recombinant human CYP1A2 at 1 uM relative to control. The class given is ADME.

Data set [5] deals with Mus musculus. The data set can be described thus: Analgesic activity in formalin-induced nociception CD-1 mouse model assessed as reduction in time spent in licking or biting formalin injected hind paw at 40 mg/kg, ip pretreated for 30 mins followed by formalin stimulation measured after 15 to 30 mins relative to control. Also on record: scale not given: the % may be the effect or the level left. The class given is functional. An outline of the steps: (§2)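 Mice received drug i.p. (40 mg/kg) or p.o. (80 mg/kg), and formalin was injected intraplantar. Paw licking-biting time in phase II (delayed phase) was scored. Result is % antinociception in treated animals vs vehicle.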

For a further data set, the target named is CYP3A4 (Homo sapiens, UniProt P08684). The data set can be described thus: Inhibition of recombinant human CYP3A4 at 1 uM relative to control. The class given is ADME.
Chain of CYP3A4 (P08684 whole entry): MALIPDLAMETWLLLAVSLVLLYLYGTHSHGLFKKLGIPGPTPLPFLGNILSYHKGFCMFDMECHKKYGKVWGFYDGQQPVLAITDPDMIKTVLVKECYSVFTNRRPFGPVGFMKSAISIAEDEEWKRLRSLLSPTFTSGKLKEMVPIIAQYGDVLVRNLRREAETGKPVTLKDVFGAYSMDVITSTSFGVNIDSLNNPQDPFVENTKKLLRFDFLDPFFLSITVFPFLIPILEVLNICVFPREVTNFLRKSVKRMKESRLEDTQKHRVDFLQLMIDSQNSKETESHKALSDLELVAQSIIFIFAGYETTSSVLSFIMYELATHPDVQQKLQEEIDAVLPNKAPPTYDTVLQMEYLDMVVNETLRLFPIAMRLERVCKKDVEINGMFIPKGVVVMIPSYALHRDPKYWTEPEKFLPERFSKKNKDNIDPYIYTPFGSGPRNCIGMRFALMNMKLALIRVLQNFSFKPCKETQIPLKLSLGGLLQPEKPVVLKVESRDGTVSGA
The nature of data set [6]: Displacement of [3H]-DTG from sigma2 receptor in guinea pig brain membranes after 120 mins in presence of sigma1 […] (+)-SKF10047 by microbeta scintillation counting method. The class given is cell membranes, Cavia porcellus, Membrane.
Data set [7] concerns Mus musculus. The data set can be described thus: Analgesic activity in formalin-induced nociception CD-1 mouse model assessed as reduction in time spent in licking or biting formalin injected hind paw at 80 mg/kg, po pretreated for 30 mins followed by formalin stimulation measured after 15 to 30 mins relative to control. The class given is functional. Also on record: scale not given: the % may be the effect or the level left. In short, it runs like this:
as §2

Data set [8] is described as follows: Thermodynamic solubility of the compound in pH 7.4 phosphate buffer. The class given is physicochemical. To be noted: read-out: Therm_solubility.
Data set [9] is described as follows: Apparent permeability in human Caco2 cells. The class given is ADME, cell-based. To be noted: Caco-2.
A short description of data set [10]: Intrinsic clearance in human liver microsomes assessed as per mg protein at 1 uM after 1 hr in presence of NADPH-generating system by UPLC-MS/MS analysis. The class given is ADME, microsome. To be noted: read-out: CLH.
The nature of data set [11]: Thermodynamic solubility of the compound in pH 2 phosphate buffer. The class given is physicochemical. To be noted: read-out: Therm_solubility.
The subject of data set [12] is HepG2. The data set can be described thus: Cytotoxicity against human HepG2 cells up to 100 uM by MTT assay. The class given is cell-based. In short, it runs like this: as §1
In a further data set the target is CYP2C19 (Homo sapiens, UniProt P33261). The data set can be described thus: Inhibition of recombinant human CYP2C19 at 1 uM relative to control. The class given is ADME.
Chain of CYP2C19 (P33261 whole entry): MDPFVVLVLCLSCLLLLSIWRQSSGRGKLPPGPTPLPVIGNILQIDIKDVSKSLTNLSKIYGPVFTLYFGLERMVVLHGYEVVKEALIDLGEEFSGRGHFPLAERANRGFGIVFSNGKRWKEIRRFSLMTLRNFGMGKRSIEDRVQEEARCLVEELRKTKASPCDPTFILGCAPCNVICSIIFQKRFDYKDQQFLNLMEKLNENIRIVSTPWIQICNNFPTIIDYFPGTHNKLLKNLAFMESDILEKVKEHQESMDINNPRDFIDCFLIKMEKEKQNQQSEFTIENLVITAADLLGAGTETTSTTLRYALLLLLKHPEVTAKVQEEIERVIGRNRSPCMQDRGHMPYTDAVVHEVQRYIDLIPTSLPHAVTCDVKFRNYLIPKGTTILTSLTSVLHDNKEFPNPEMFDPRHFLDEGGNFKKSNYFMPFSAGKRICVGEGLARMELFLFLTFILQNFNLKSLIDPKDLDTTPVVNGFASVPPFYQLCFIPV
Data set [13] can be described thus: Stability of the compound assessed as drug degradation at pH 7.4. The class given is physicochemical. To be noted: buffer. An outline of the steps: (§3)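 Chemical stability measured by LC/MS. A 10 mM DMSO stock of compound was diluted into phosphate buffer pH 7.4 or 0.01 M HCl pH 2.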
The subject of data set [14] is Mus musculus. The data set can be described thus: Antinociceptive activity in partial sciatic nerve ligation CD-1 mouse model of neuropathic pain assessed as reduction in mechanical hypersensitivity at 80 mg/kg, po administered 8 days post partial sciatic nerve injury measured after 30 mins by von frey filament assay relative to control. The class given is functional. Set-up: scale not given: the % may be the effect or the level left. In short, it runs like this: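 Mice with partial sciatic nerve ligation, drug given orally at 80 mg/kg. Pressure threshold (g) for paw withdrawal to von Frey filament was measured after dosing. It was compared with vehicle response 8 days post-surgery and with pre-ligation baseline to give % reduction of hypersensitivity.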

The nature of data set [15]: Stability of the compound assessed as drug degradation at pH 2. The class given is physicochemical. To be noted: buffer. An outline of the steps:
as §3

A further data set concerns Salmonella typhimurium. The data set can be described thus: Genotoxicity in Salmonella typhimurium TA1535 harboring pSK1002 by […]. The class given is toxicity, organism-based. To be noted: salmonella enterica subsp. enterica serovar typhimurium.

Values after ≈ are worked out from the molar mass of the structure shown. Active and inactive are the calls of the source.

Chain of CYP2D6 (P10635 whole entry): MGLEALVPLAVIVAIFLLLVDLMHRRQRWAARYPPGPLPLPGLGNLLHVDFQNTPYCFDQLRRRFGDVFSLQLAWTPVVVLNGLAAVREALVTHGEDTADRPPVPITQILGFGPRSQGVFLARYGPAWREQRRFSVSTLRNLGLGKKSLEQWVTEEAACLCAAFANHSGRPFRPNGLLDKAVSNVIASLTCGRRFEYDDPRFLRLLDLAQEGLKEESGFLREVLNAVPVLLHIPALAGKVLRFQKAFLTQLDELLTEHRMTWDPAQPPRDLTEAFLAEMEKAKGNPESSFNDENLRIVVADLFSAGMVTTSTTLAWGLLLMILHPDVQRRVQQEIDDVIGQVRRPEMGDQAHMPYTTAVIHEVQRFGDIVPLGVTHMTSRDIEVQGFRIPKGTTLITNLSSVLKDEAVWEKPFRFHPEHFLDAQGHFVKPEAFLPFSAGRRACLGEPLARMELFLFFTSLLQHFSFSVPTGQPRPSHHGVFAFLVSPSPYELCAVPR

Regarding `Cn1nccc1-c1ncnc2c1cnn2CCN1CCCCC1`, the inhibition at 1 µM on CYP2D6, on CYP2C9, at CYP1A2, at CYP3A4 and at CYP2C19 was < 50% throughout. Besides, the outcome with Mus musculus [1] and in the data set with Mus musculus [4] was Active. Besides, the Activity result is reported as “Non-Toxic” with HepG2 [2]; 43% in the data set with Mus musculus [3]; 67% with Mus musculus [5]; 54% in the data set with Mus musculus [7]; “Non-Toxic” in the data set with HepG2 [12]; 46% in the data set on Mus musculus [14]. Moreover, the Activity result in the data set on Salmonella typhimurium is given as “Non-Toxic”. The Ki in data set [6] is > 1000 nM. In addition, the solubility thermodynamic turned out to be 1500 µg/mL (≈ 4.82 mM) in data set [8] and 2400 µg/mL (≈ 7.71 mM) in data set [11]. For the same compound, the Papp in [9] came to 40.7 ×10⁻⁶ cm/s. Moreover, in data set [10], the microsomal CLint at 1 µM came to 2.4 µL/min/mg. Also, the Stability entry in data set [13] and in data set [15] was “Stable” each time.
For the compound `Cc1cc(OCCN2CCOCC2)nn1-c1ccc2ccccc2c1`, the result with Mus musculus [1] and with Mus musculus [4] was Active. For the same compound, the Activity in the data set with Mus musculus [3] worked out at 48%; in the data set on Mus musculus [5], 50%; in the data set with Mus musculus [7], 66%; in the data set with Mus musculus [14], 62%. In addition, the Stability entry in [13] and in [15] was “Stable” throughout.
